Source: ChEMBL document CHEMBL1150108, “Isolation of S-n-butylcysteine sulfoxide and six n-butyl-containing thiosulfinates from Allium siculum” (2002)

How the values were obtained:
Format in all cases: functional
Streptococcus agalactiae [1] = test: Antibacterial activity against Streptococcus agalactiae ATCC 13813 at 500 ug/disk after overnight incubation by agar diffusion test; conditions: read-out: Diameter of inhibition zone
Procedure, shortened: (§1)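 Disk diffusion on agar plates seeded with the named strain. Test samples were dissolved in EtOH, and a 10 µL aliquot was applied to a 6 mm paper disk to give 10, 250 or 500 µg per disk. Commercial antibiotic disks served as controls. Plates were incubated overnight at 37 °C, and the diameter of the inhibition zone around each disk was read in mm.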

Bacillus cereus [2] = test: Antibacterial activity against Bacillus cereus ATCC 11778 at 10 ug/disk after overnight incubation by agar diffusion test; conditions: for zone of inhibition at 10 µg/disc: read-out: Diameter of inhibition zone; procedure, shortened: as §1
Staphylococcus aureus [3] = test: Antibacterial activity against Staphylococcus […] at 10 ug/disk after overnight incubation by agar diffusion test; conditions: read-out: Diameter of inhibition zone; procedure, shortened: as §1
Escherichia coli [4] = test: Antibacterial activity against Escherichia coli ATCC 25922 at 500 ug/disk after overnight incubation by agar diffusion test; conditions: read-out: Diameter of inhibition zone; procedure, shortened: as §1
Pseudomonas aeruginosa [5] = test: Antibacterial activity against Pseudomonas aeruginosa ATCC 27853 at 500 ug/disk after overnight incubation by agar diffusion test; conditions: read-out: Diameter of inhibition zone; procedure, shortened: as §1
Bacillus cereus [6] = test: Antibacterial activity against Bacillus cereus ATCC 11778 at 500 ug/disk after overnight incubation by agar diffusion test; conditions: read-out: Diameter of inhibition zone; procedure, shortened: as §1
Escherichia coli [7] = test: Antibacterial activity against Escherichia coli ATCC 25922 at 10 ug/disk after overnight incubation by agar diffusion test; conditions: read-out: Diameter of inhibition zone; procedure, shortened: as §1
Escherichia coli [8] = test: Antibacterial activity against Escherichia coli ATCC 25922 at 250 ug/disk after overnight incubation by agar diffusion test; conditions: read-out: Diameter of inhibition zone; procedure, shortened: as §1
Pseudomonas aeruginosa [9] = test: Antibacterial activity against Pseudomonas aeruginosa ATCC 27853 at 10 ug/disk after overnight incubation by agar diffusion test; conditions: read-out: Diameter of inhibition zone; procedure, shortened: as §1
Pseudomonas aeruginosa [10] = test: Antibacterial activity against Pseudomonas aeruginosa ATCC 27853 at 250 ug/disk after overnight incubation by agar diffusion test; conditions: read-out: Diameter of inhibition zone; procedure, shortened: as §1
[11] = tested on: Stenotrophomonas maltophilia; test: Antibacterial activity against Stenotrophomonas maltophilia ATCC 13637 at 500 ug/disk after overnight incubation by agar diffusion test; conditions: read-out: Diameter of inhibition zone; procedure, shortened: as §1
Staphylococcus aureus [12] = test: Antibacterial activity against Staphylococcus […] at 250 ug/disk after overnight incubation by agar diffusion test; conditions: read-out: Diameter of inhibition zone; procedure, shortened: as §1
Staphylococcus aureus [13] = test: Antibacterial activity against Staphylococcus […] at 500 ug/disk after overnight incubation by agar diffusion test; conditions: read-out: Diameter of inhibition zone; procedure, shortened: as §1
Streptococcus agalactiae [14] = test: Antibacterial activity against Streptococcus agalactiae ATCC 13813 at 10 ug/disk after overnight incubation by agar diffusion test; conditions: for zone of inhibition at 10 µg/disc: read-out: Diameter of inhibition zone; procedure, shortened: as §1
[15] = tested on: Stenotrophomonas maltophilia; test: Antibacterial activity against Stenotrophomonas maltophilia ATCC 13637 at 250 ug/disk after overnight incubation by agar diffusion test; conditions: read-out: Diameter of inhibition zone; procedure, shortened: as §1
[16] = tested on: Klebsiella pneumoniae subsp. pneumoniae; test: Antibacterial activity against Klebsiella pneumoniae subsp. pneumoniae ATCC 13833 at 10 ug/disk after overnight incubation by agar diffusion test; conditions: for zone of inhibition at 10 µg/disc: read-out: Diameter of inhibition zone; procedure, shortened: as §1
Streptococcus agalactiae [17] = test: Antibacterial activity against Streptococcus agalactiae ATCC 13813 at 250 ug/disk after overnight incubation by agar diffusion test; conditions: read-out: Diameter of inhibition zone; procedure, shortened: as §1
[18] = tested on: Klebsiella pneumoniae subsp. pneumoniae; test: Antibacterial activity against Klebsiella pneumoniae subsp. pneumoniae ATCC 13833 at 500 ug/disk after overnight incubation by agar diffusion test; conditions: read-out: Diameter of inhibition zone; procedure, shortened: as §1
[19] = tested on: Stenotrophomonas maltophilia; test: Antibacterial activity against Stenotrophomonas maltophilia ATCC 13637 at 10 ug/disk after overnight incubation by agar diffusion test; conditions: for zone of inhibition at 10 µg/disc: read-out: Diameter of inhibition zone; procedure, shortened: as §1
Bacillus cereus [20] = test: Antibacterial activity against Bacillus cereus ATCC 11778 at 250 ug/disk after overnight incubation by agar diffusion test; conditions: read-out: Diameter of inhibition zone; procedure, shortened: as §1
[21] = tested on: Klebsiella pneumoniae subsp. pneumoniae; test: Antibacterial activity against Klebsiella pneumoniae subsp. pneumoniae ATCC 13833 at 250 ug/disk after overnight incubation by agar diffusion test; conditions: read-out: Diameter of inhibition zone; procedure, shortened: as §1
[22] = tested on: Stenotrophomonas maltophilia; test: Antibacterial activity against Stenotrophomonas maltophilia ATCC 13637 at 30 ug/disk after overnight incubation by agar diffusion test; conditions: read-out: Diameter of inhibition zone
Procedure, shortened: (§2)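 Commercial antibiotic control disks were placed on agar plates seeded with the named strain. Plates were incubated overnight at 37 °C, and the diameter of the inhibition zone around each disk was measured in mm.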

Pseudomonas aeruginosa [23] = test: Antibacterial activity against Pseudomonas aeruginosa ATCC 27853 at 30 ug/disk after overnight incubation by agar diffusion test; conditions: read-out: Diameter of inhibition zone; procedure, shortened: as §2
Streptococcus agalactiae [24] = test: Antibacterial activity against Streptococcus agalactiae ATCC 13813 at 30 ug/disk after overnight incubation by agar diffusion test; conditions: read-out: Diameter of inhibition zone; procedure, shortened: as §2
Staphylococcus aureus [25] = test: Antibacterial activity against Staphylococcus […] at 30 ug/disk after overnight incubation by agar diffusion test; conditions: read-out: Diameter of inhibition zone; procedure, shortened: as §2
Bacillus cereus [26] = test: Antibacterial activity against Bacillus cereus ATCC 11778 at 30 ug/disk after overnight incubation by agar diffusion test; conditions: read-out: Diameter of inhibition zone; procedure, shortened: as §2
[27] = tested on: Klebsiella pneumoniae subsp. pneumoniae; test: Antibacterial activity against Klebsiella pneumoniae subsp. pneumoniae ATCC 13833 at 30 ug/disk after overnight incubation by agar diffusion test; conditions: read-out: Diameter of inhibition zone; procedure, shortened: as §2
Escherichia coli [28] = test: Antibacterial activity against Escherichia coli ATCC 25922 at 30 ug/disk after overnight incubation by agar diffusion test; conditions: read-out: Diameter of inhibition zone; procedure, shortened: as §2

Molecule | zone of inhibition at 500 µg/disc (Streptococcus agalactiae [1]) | zone of inhibition at 10 µg/disc (Bacillus cereus [2]) | zone of inhibition at 10 µg/disc (Staphylococcus aureus [3]) | zone of inhibition at 500 µg/disc (Escherichia coli [4]) | zone of inhibition at 500 µg/disc (Pseudomonas aeruginosa [5]) | zone of inhibition at 500 µg/disc (Bacillus cereus [6]) | zone of inhibition at 10 µg/disc (Escherichia coli [7]) | zone of inhibition at 250 µg/disc (Escherichia coli [8]) | zone of inhibition at 10 µg/disc (Pseudomonas aeruginosa [9]) | zone of inhibition at 250 µg/disc (Pseudomonas aeruginosa [10]) | zone of inhibition at 500 µg/disc [11] | zone of inhibition at 250 µg/disc (Staphylococcus aureus [12]) | zone of inhibition at 500 µg/disc (Staphylococcus aureus [13]) | zone of inhibition at 10 µg/disc (Streptococcus agalactiae [14]) | zone of inhibition at 250 µg/disc [15] | zone of inhibition at 10 µg/disc [16] | zone of inhibition at 250 µg/disc (Streptococcus agalactiae [17]) | zone of inhibition at 500 µg/disc [18] | zone of inhibition at 10 µg/disc [19] | zone of inhibition at 250 µg/disc (Bacillus cereus [20]) | also measured
CCCCS[S+]([O-])CCCC (stereo not drawn) | 34 mm | 8 mm | 10 mm | 16 mm | 0 mm | 40 mm | 0 mm | 10 mm | 0 mm | 0 mm | 16 mm | 34 mm | 38 mm | 0 mm | 8 mm | 0 mm | 30 mm | 8 mm | 0 mm | 34 mm | zone of inhibition at 250 µg/disc [21]: 8 mm
CN(C)[C@@H]1C(O)=C(C(N)=O)C(=O)[C@@]2(O)C(O)=C3C(=O)c4c(O)cccc4[C@@](C)(O)[C@H]3C[C@@H]12 [TETRACYCLINE] |  |  |  |  |  |  |  |  |  |  |  |  |  |  |  |  |  |  |  |  | zone of inhibition at 30 µg/disc [22]: 13 mm; zone of inhibition at 30 µg/disc (Pseudomonas aeruginosa [23]): 10 mm; zone of inhibition at 30 µg/disc (Streptococcus agalactiae [24]): 28 mm; zone of inhibition at 30 µg/disc (Staphylococcus aureus [25]): 20 mm; zone of inhibition at 30 µg/disc (Bacillus cereus [26]): 27 mm; zone of inhibition at 30 µg/disc [27]: 18 mm; zone of inhibition at 30 µg/disc (Escherichia coli [28]): 18 mm
GENTAMICIN |  |  |  |  |  |  |  |  |  |  |  |  |  |  |  |  |  |  |  |  | inhibition zone (IZ) (Bacillus cereus [2]): 22 mm; inhibition zone (IZ) (Streptococcus agalactiae [14]): 18 mm; inhibition zone (IZ) [16]: 22 mm; inhibition zone (IZ) [19]: 20 mm
CC1(C)S[C@@H]2[C@H](NC(=O)[C@H](N)c3ccccc3)C(=O)N2[C@H]1C(=O)O [AMPICILLIN] |  | 7 mm | 38 mm |  |  |  | 18 mm |  | 0 mm |  |  |  |  | 30 mm |  | 0 mm |  |  | 0 mm |  | 
CCCCS[S+](C)[O-] (stereo not drawn) | 24 mm | 0 mm | 0 mm | 20 mm | 0 mm | 28 mm | 0 mm | 14 mm | 0 mm | 0 mm | 17 mm | 20 mm | 26 mm | 0 mm | 12 mm | 0 mm | 16 mm | 20 mm | 0 mm | 22 mm | zone of inhibition at 250 µg/disc [21]: 12 mm
CCCC[S+]([O-])SC (stereo not drawn) | 0 mm | 0 mm | 8 mm | 24 mm | 8 mm | 34 mm | 0 mm | 22 mm | 0 mm | 0 mm | 14 mm | 30 mm | 38 mm | 0 mm | 12 mm | 0 mm | 0 mm | 18 mm | 0 mm | 30 mm | zone of inhibition at 250 µg/disc [21]: 16 mm
O=C(N[C@H](CO)[C@H](O)c1ccc([N+](=O)[O-])cc1)C(Cl)Cl [CHLORAMPHENICOL] |  |  |  |  |  |  |  |  |  |  |  |  |  |  |  |  |  |  |  |  | zone of inhibition at 30 µg/disc [22]: 22 mm; zone of inhibition at 30 µg/disc (Pseudomonas aeruginosa [23]): 0 mm; zone of inhibition at 30 µg/disc (Streptococcus agalactiae [24]): 23 mm; zone of inhibition at 30 µg/disc (Staphylococcus aureus [25]): 18 mm; zone of inhibition at 30 µg/disc (Bacillus cereus [26]): 20 mm; zone of inhibition at 30 µg/disc [27]: 24 mm; zone of inhibition at 30 µg/disc (Escherichia coli [28]): 20 mm
